In brackets after ≈: the same amount, converted by molar mass.
Key:
[1] = Area under plasma concentration vs time curve observed in Rhesus monkeys after, iv administration of single 30 mg/kg dose; format: ADME, organism-based, Macaca mulatta; parameters: dose 30 mg/kg, route intravenous; details: rhesus monkey
Summary of the method: (§1)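 Rhesus monkeys, adult males, six animals per compound, each given drug orally and iv; fasted overnight. Single 30 mg/kg solution doses, by nasogastric tube (in water) or saphenous vein (in isotonic lactated Ringer). Plasma sampled at intervals, frozen at -70 °C, antibacterial activity by microbiological assay. AUC in μg min/mL; oral bioavailability from oral vs iv AUC.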

[2] = Area under plasma concentration vs time curve observed in Rhesus monkeys after oral administration of single 30 mg/kg dose; format: ADME, organism-based, Macaca mulatta; parameters: dose 30 mg/kg, route oral; details: rhesus monkey; summary of the method: as §1
Canis familiaris [3] = test: Area under plasma concentration vs time curve observed in female mongrel dogs after, iv administration of single 15 mg/kg dose; format: ADME, organism-based, Canis lupus familiaris; parameters: dose 15 mg/kg, route intravenous; details: dog, in vivo
Summary of the method: (§2)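 Six female mongrel dogs (14-23 kg) fasted overnight, bladder catheterized; single 15 mg/kg solution doses by stomach tube (in water, total 500 mL) or cephalic vein (saline or pH 6.0 NaCl/phosphate/acetate buffer). Plasma sampled at intervals; activity by disk-plate agar diffusion against E. coli MB 3804, standards in dog serum or buffer. AUC μg min/mL, mean ± SEM; BA from iv vs po AUC and urinary recovery.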

Canis familiaris [4] = test: Area under plasma concentration vs time curve observed in female mongrel dogs after, oral administration of single 15 mg/kg dose; format: ADME, organism-based, Canis lupus familiaris; parameters: dose 15 mg/kg, route oral; details: dog, in vivo; summary of the method: as §2
[5] = Oral bioavailability in mouse; format: ADME, organism-based; details: in vivo
Summary of the method: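 Male Cox mice given water and liquid diet overnight; 20 mg/kg in saline (2 mg/mL) sc or orally; urine from collection cages plus bladder contents over 2 h; activity by agar well assay with Bacillus subtilis ATCC 6633. Bioavailability from percent dose excreted in urine after oral vs parenteral dosing.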

[6] = Oral bioavailability in Rhesus monkey; format: ADME, organism-based, Macaca mulatta; details: in vivo; summary of the method: as §1
[7] = Oral bioavailability in dog (female mongrel); format: ADME, organism-based, Canis lupus familiaris; details: in vivo; summary of the method: as §2
[8] = Dose in urine (24-h urine excretion) in female mongrel dogs after oral administration of single 15 mg/kg dose; format: ADME, organism-based, Canis lupus familiaris; parameters: dose 15 mg/kg, route oral; details: dog
Summary of the method: (§3)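 Female mongrel dogs (n=6), bladder catheter; urine collected at intervals after single 15 mg/kg iv or oral solution dose, frozen; antibiotic activity by disk-plate agar diffusion against E. coli MB 3804 with standards in pH 6.0 buffer; percent of dose recovered in urine.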

Escherichia coli = test: Minimum inhibitory concentration against EC14 strain Escherichia coli; format: functional
Klebsiella aerogenes = test: Minimum inhibitory concentration against EB17 strain of Enterobacter aerogenes; format: functional
Klebsiella pneumoniae = test: Minimum inhibitory concentration against X68 strain of Klebsiella pneumoniae; format: functional
Salmonella = test: Minimum inhibitory concentration against X514 strain of Salmonella; format: functional
[9] = Minimum inhibitory concentration against N9 strain of Shigella sonnei; format: functional
[10] = system: Staphylococcus epidermidis; test: Minimum inhibitory concentration against 222 strain of Staphylococcus epidermidis; format: functional
[11] = system: Staphylococcus epidermidis; test: Minimum inhibitory concentration against Epil strain of Staphylococcus epidermidis; format: functional
Staphylococcus aureus [12] = test: Minimum inhibitory concentration against S13E strain of Staphylococcus aureus; format: functional
Staphylococcus aureus [13] = test: Minimum inhibitory concentration against V41 strain of Staphylococcus aureus; format: functional
Staphylococcus aureus [14] = test: Minimum inhibitory concentration against X1.1 strain of Staphylococcus aureus; format: functional
Streptococcus pyogenes [15] = test: Minimum inhibitory concentration against Streptococcus pyogenes C203; format: functional
[16] = Minimum inhibitory concentration against sens CL strain of Haemophilus influenzae; format: functional
[17] = Minimum inhibitory concentration against res 76 strain of Haemophilus influenzae; format: functional
[18] = Dose in urine (24-h urine excretion) in female mongrel dogs after iv administration of single 15 mg/kg dose; format: ADME, organism-based, Canis lupus familiaris; parameters: dose 15 mg/kg, route intravenous; details: dog; summary of the method: as §3
Staphylococcus aureus [19] = test: Minimum inhibitory concentration against 3055 strain of Staphylococcus aureus
Streptococcus pyogenes [20] = test: Minimum inhibitory concentration against C203 strain of Streptococcus pyogenes
Streptococcus pneumoniae [21] = test: Minimum inhibitory concentration against park strain of Streptococcus pneumoniae
Streptococcus pneumoniae [22] = test: Minimum inhibitory concentration against Park strain of Streptococcus pneumoniae
[23] = Area under plasma concentration vs time curve observed in rats for 0-3 h; format: ADME; parameters: time < 3 hr; details: rat
Summary of the method: (§4)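 Rats, jugular vein cannulated (two per group), test compound iv 20 mg/kg; probenecid 100 mg/kg iv 5 min before in treated groups. Heparinized plasma sampled at 5, 20, 40 min and 1, 2, 3 h, assayed microbiologically (B. subtilis agar well). AUC 0-3 h in μg min/mL; half-life in min.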

[24] = Bioavailability in rat; format: ADME, organism-based; details: in vivo
Summary of the method: (§5)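 Male Wistar rats (200-300 g), jugular-cannulated, upper GI emptied by light cycle; 20 mg/kg in saline (6 mg/mL) sc or orally. Urine collected in wire-bottom cages, assayed by B. subtilis agar well method. Mean ± SD recovery with N and range; bioavailability = oral over mean sc recovery.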

[25] = Mean plasma levels in rats 1 hr after iv administration of 100 mg/kg of probenecid 5 min prior to test compound; format: ADME, organism-based; parameters: dose 100 mg/kg, route intravenous; details: rat, read-out: Plasma levels; summary of the method: as §4
[26] = Mean plasma levels in rats 2 hr after iv administration of 100 mg/kg of probenecid 5 min prior to test compound; format: ADME, organism-based; parameters: dose 100 mg/kg, route intravenous; details: rat, read-out: Plasma levels; summary of the method: as §4
[27] = Mean plasma levels in rats 3h after intravenous administration of 20 mg/kg of compound; format: ADME, organism-based; parameters: dose 20 mg/kg, route intravenous; details: rat, read-out: Plasma levels; summary of the method: as §4
[28] = Mean plasma levels in rats 40 min after iv administration of 100 mg/kg of probenecid 5 min prior to test compound; format: ADME, organism-based; parameters: dose 100 mg/kg, route intravenous; details: rat, read-out: Plasma levels; summary of the method: as §4
[29] = Mean plasma levels in rats at a time 5 min after iv administration of 100 mg/kg of probenecid 5 min prior to test compound; format: ADME, organism-based; parameters: dose 100 mg/kg, route intravenous; details: rat, read-out: Plasma levels; summary of the method: as §4
[30] = Mean plasma levels in rats 20 min after iv administration of 100 mg/kg of probenecid 5 min prior to test compound; format: ADME, organism-based; parameters: dose 100 mg/kg, route intravenous; details: rat, read-out: Plasma levels; summary of the method: as §4
[31] = Percent of urinary recovery in rats after, oral administration of single 20 mg/kg dose in solution (N,range); format: ADME, organism-based; parameters: dose 20 mg/kg, route oral; details: rat, urine, read-out: Recovery; summary of the method: as §5
[32] = Percent of urinary recovery in rats after, sc administration of single 20 mg/kg dose in solution (N,range); format: ADME, organism-based; parameters: dose 20 mg/kg, route subcutaneous; details: rat, urine, read-out: Recovery; summary of the method: as §5
[33] = Half-life of the compound; format: ADME; summary of the method: as §4

| SMILES | AUC [1] [ng·h/mL] | AUC [2] [ng·h/mL] | AUC (Canis familiaris [3]) [µg·h/mL] | AUC (Canis familiaris [4]) [µg·min/mL] | bioavailability [5] [%] | bioavailability [6] [%] | dose excreted [8] [%] | MIC (Klebsiella aerogenes) [µg/mL] | MIC (Salmonella) [µg/mL] | MIC [9] [µg/mL] | MIC [10] [µg/mL] | MIC [11] [µg/mL] | MIC (Staphylococcus aureus [14]) [µg/mL] | MIC (Streptococcus pyogenes [15]) [µg/mL] | MIC [16] [µg/mL] | MIC [17] [µg/mL] | dose excreted [18] [%] | MIC (Staphylococcus aureus [19]) [µg/mL] | MIC (Streptococcus pyogenes [20]) [µg/mL] | MIC (Streptococcus pneumoniae [21]) [µg/mL] | also measured |
| --- | --- | --- | --- | --- | --- | --- | --- | --- | --- | --- | --- | --- | --- | --- | --- | --- | --- | --- | --- | --- | --- |
| O=C(Cc1ccccc1)N[C@@H]1C(=O)N2C(C(=O)O)=C(Cl)CS[C@H]12 | 58300 | 8830 | 97.3 | 970 | 37 | 15.1 | 15 | > 128 | 4 (≈ 11.3 µM) | 64 (≈ 181 µM) | 1 (≈ 2.83 µM) | 2 (≈ 5.67 µM) | 0.5 (≈ 1.42 µM) | 0.125 (≈ 0.354 µM) | 1 (≈ 2.83 µM) | 1 (≈ 2.83 µM) | 67 | 0.5 (≈ 1.42 µM) | 0.125 (≈ 0.354 µM) | 0.25 (≈ 0.709 µM) | bioavailability [7]: 17%; MIC (Escherichia coli): 8 µg/mL (≈ 22.7 µM); MIC (Klebsiella pneumoniae): 4 µg/mL (≈ 11.3 µM); MIC (Staphylococcus aureus [12]): 32 µg/mL (≈ 90.7 µM); MIC (Staphylococcus aureus [13]): 16 µg/mL (≈ 45.4 µM); MIC (Streptococcus pneumoniae [22]): 0.125 µg/mL (≈ 0.354 µM) |
| Nc1nc(CC(=O)N[C@@H]2C(=O)N3C(C(=O)O)=C(Cl)CS[C@H]23)cs1 | 50300 | 2170 | 33.2 | 560 | 64 | 4.2 | 10 | 8 (≈ 21.3 µM) | 0.25 (≈ 0.667 µM) | 4 (≈ 10.7 µM) | 2 (≈ 5.34 µM) | 8 (≈ 21.3 µM) | 2 (≈ 5.34 µM) | 0.125 (≈ 0.333 µM) | 1 (≈ 2.67 µM) | 1 (≈ 2.67 µM) | 36 | 1 (≈ 2.67 µM) | 0.25 (≈ 0.667 µM) | 0.5 (≈ 1.33 µM) | AUC at 3 h [23]: 35400 ng·h/mL; bioavailability [24]: 19.2%; concentration at 1 h [25]: 9800 ng/mL; concentration at 2 h [26]: 1800 ng/mL; concentration at 3 h [27]: < 1300 ng/mL; concentration at 40 min [28]: 15600 ng/mL; concentration at 5 min [29]: 57.5 µg/mL; concentration at 20 min [30]: 32000 ng/mL; dose excreted [31]: 16.2%; dose excreted [32]: 84.3%; half-life [33]: 23.5 min; MIC (Streptococcus pneumoniae [22]): 0.25 µg/mL (≈ 0.667 µM) |

Reference: ChEMBL document CHEMBL1123985, “Oral absorption of cephalosporin antibiotics. 1. Synthesis, biological properties, and oral bioavailability of 7-(arylacetamido)-3-chloro cephalosporins in animals” (J Med Chem, 1988)
